Compound activity (PubChem BioAssay)
VIM-2 inh – inhibitors of Pseudomonas aeruginosa VIM-2 metallo-beta-lactamase; purified VIM-2, nitrocefin hydrolysis, epi-absorbance fluorescence; inhibition, % at 5.6 µM; 290,000 compounds, 0.89% hits; AID 1527;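 active = inhibition above the mean of all tested compounds plus 3 SD, cutoff set per screening run, cut at about 7.5% in these data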;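 note: red hydrolysis product quenches plate fluorescence so inhibitors raise well fluorescence; 0% = enzyme with DMSO and 100% = DMSO without enzyme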
FID counter – counter-screen for HCV NS3 helicase inhibitors: DNA intercalator displacement | DNA fluorescent intercalator displacement, fluorescence | inhibition, % at 7.9 µM | 290,000 compounds, 0.17% hits; in the data active = inhibition above about 37%;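 note: 0% = vehicle and 100% = reference compound; higher means more ethidium bromide displaced from hairpin DNA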
IMP-1 inh-1 – blocks Pseudomonas aeruginosa IMP-1 metallo-beta-lactamase. purified IMP-1, nitrocefin hydrolysis, epi-absorbance fluorescence. inhibition, % at 5.6 µM. 290,000 compounds, 0.45% hits. AID 1556;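 active = inhibition above the mean plus 3 SD of all compounds in the same screening run, cut at about 4.5% in these data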;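 note: 0% = IMP-1 with DMSO and 100% = DMSO wells lacking enzyme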
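Assay system: purified IMP-1; Quantity: IMP-1 0.2 nM before substrate addition; Medium: HEPES buffer pH 7.1 with ZnSO4 and Brij 35; Incubation: 15 min enzyme–compound preincubation, then 25 min nitrocefin reaction, 25 °C; Signal: fluorescence quenching readout, ex 480/em 530 nm; Controls: DMSO with and without IMP-1; Repeats: singlicate testing.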
HCV core dimer – blocks dimerization of HCV core protein; TR-FRET GST/Flag-core106 dimerization, 1536-well; inhibition, % at 5 µM; 300,000 compounds, 0.33% hits; AID 1899;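 active = inhibition above the mean of all tested compounds plus 3 SD, set per screening campaign, cut at about 45% in these data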
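System: GST-tagged and Flag-tagged HCV core protein residues 1-106 / Input: core106 proteins, GST 13.5 nM and Flag 17 nM / Buffer or medium: KF-containing HEPES buffer, pH 7.45, DTT, CHAPS, BSA / Probe or stimulus: Eu-anti-GST and XL665-anti-Flag labelled anti-tag antibodies / Schedule: 4 h, 22.5 °C incubation / Technique: TR-FRET 671 and 617 nm emission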
IMP-1 inh-2 – selectivity counter-screen for VIM-2 inhibitors: IMP-1 metallo-beta-lactamase inhibitors. purified IMP-1, nitrocefin hydrolysis, epi-absorbance fluorescence. 1,300 tested, under 10 active. inhibition, % at 5.6 µM. shares compounds with VIM-2 inh; call rule not given here;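 note: 0% = enzyme with vehicle and 100% = vehicle without enzyme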
VIM-2 FRET ctr – VIM-2 FRET inhibition, artifact counter-screen | shares compounds with VIM-2 inh | purified VIM-2, CCF2 FRET substrate hydrolysis | inhibition, % at 5.6 µM | 1,300 compounds, 23% hits | AID 1857;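 active = inhibition above the mean of all tested compounds plus 3 SD, cut at about 19% in these data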;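 note: 0% = VIM-2 plus DMSO and 100% = no enzyme wells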
TEM-1 counter-1 – selectivity counter-screen for VIM-2 inhibitors: E. coli TEM-1 inhibitors | shares compounds with VIM-2 inh | Purified TEM-1, nitrocefin hydrolysis, epi-absorbance fluorescence | inhibition, % at 5.6 µM | 1,300 compounds, 3% hits | AID 1866;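 active = inhibition above that campaign's mean inhibition plus 3 SD, cut at about 0.46% in these data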;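 note: 0% = TEM-1 with DMSO and 100% = TEM-1 with 100 µM potassium clavulanate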
Target sequence (P62593 whole entry, looked up): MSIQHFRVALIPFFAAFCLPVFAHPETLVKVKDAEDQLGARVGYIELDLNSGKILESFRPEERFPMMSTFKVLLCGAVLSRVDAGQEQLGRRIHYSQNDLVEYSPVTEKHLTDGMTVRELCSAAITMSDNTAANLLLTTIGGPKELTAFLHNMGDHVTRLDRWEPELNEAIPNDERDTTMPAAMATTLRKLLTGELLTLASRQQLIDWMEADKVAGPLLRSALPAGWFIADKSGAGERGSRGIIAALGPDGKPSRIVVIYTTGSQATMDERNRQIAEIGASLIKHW
VIM-2 inh conf – confirmation of P. aeruginosa VIM-2 metallo-beta-lactamase inhibitors; shares compounds with VIM-2 inh; purified VIM-2, nitrocefin hydrolysis, epi-absorbance; inhibition, % at 5.6 µM; 1,300 compounds, 96% hits; AID 2187;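 active = inhibition of the VIM-2 beta-lactamase enzyme above about 11% from the earlier first-round screen, limit read from the data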;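 note: 0% = VIM-2 with DMSO and 100% = buffer wells without enzyme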
VIM-2 confirm – VIM-2 inhibition, confirmation assay; shares compounds with IMP-1 inh-1; purified VIM-2 enzyme, nitrocefin absorbance; inhibition, % at 5.6 µM; 200 compounds, 73% hits; in the data active = inhibition above about 8%;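 note: 0% = enzyme with vehicle and 100% = no enzyme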
TEM-1 counter-2 – blocks E. coli TEM-1 beta-lactamase, VIM-2 IMP-1 counter-screen | shares compounds with IMP-1 inh-1 | nitrocefin absorbance inhibition | inhibition, % at 5.6 µM | 200 compounds, 50% hits; in the data active = inhibition above about 0.66%
IMP-1 confirm – confirmation of P. aeruginosa IMP-1 metallo-beta-lactamase inhibitors. shares compounds with IMP-1 inh-1. purified IMP-1 enzyme, absorbance substrate hydrolysis. inhibition, % at 5.6 µM. 200 compounds, 60% hits. AID 2189; in the data active = inhibition above about 4.9%;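 note: 0% = enzyme with vehicle and 100% = vehicle without enzyme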
An asterisk follows results filed as active; / = not tested or not shown. Sampled rows, rich in hits. Any-hit rate of the full collection: about 1.6%.

SMILES | VIM-2 inh | FID counter | IMP-1 inh-1 | HCV core dimer | IMP-1 inh-2 | VIM-2 FRET ctr | TEM-1 counter-1 | VIM-2 inh conf | others
CN1CCc2cc(O)cc3c2[C@H]1Cc1ccc(O)c(O)c1-3 | / | / | / | -20 | / | / | / | /
O=c1[nH]c(=O)n(-c2cccc3ccccc23)c(O)c1C=NCc1ccc2c(c1)OCO2 | -3 | -21 | -5 | 2 | / | / | / | /
Nc1ccc2ccc3cccc[n+]3c2c1 | 25* | 19 | 26* | 5 | / | / | / | / | VIM-2 confirm=35*;TEM-1 counter-2=40*;IMP-1 confirm=24*
CCCCn1c(NS(=O)(=O)c2ccccc2)c(C(=O)OCC)c2nc3ccccc3nc21 | -3 | -31 | -2 | 5 | / | / | / | /
O=c1cc(C(F)(F)F)c2cc3c4c(c2o1)CCCN4CCC3 | 8.5* | -7 | 7.8* | 5 | / | / | / | / | VIM-2 confirm=35*;TEM-1 counter-2=52*;IMP-1 confirm=26*
O=[N+]([O-])c1ccc(N2CCCCCC2)c2nonc12 | 13* | -111 | 15* | -16 | / | / | / | / | VIM-2 confirm=19*;TEM-1 counter-2=22*;IMP-1 confirm=16*
Fc1ccc(C(OCCN2CCCC2)c2ccc(Br)cc2)cc1 (centres undefined) | -1 | 15 | -1 | -7 | / | / | / | /
Cc1cc2c(C(F)(F)F)cc(=O)oc2c2c1NCCC2 | -4 | 0 | -5 | 6 | / | / | / | /
O=[N+]([O-])c1ccc(N2CCCC2)cc1N/N=C1\CN2CCC1CC2 | 13* | 10 | -4 | -12 | -3 | 32* | -9 | 25*
O=[N+]([O-])c1ccc(N2CCNCC2)cc1NC1CC1 | 1 | 4 | 0 | 4 | / | / | / | /
CN(C)C(=O)Oc1ccc2oc(=O)cc(-c3cc4ccccc4o3)c2c1 | 3 | -42 | -2 | 6 | / | / | / | /
CS(=O)(=O)Nc1ccc(Cc2noc(-c3ccc4[nH]cc(CCN)c4c3)n2)cc1 | 29* | 15 | 0 | -3 | / | / | / | /
C=CCn1c(O)c(C=NCCCn2ccnc2)c(=O)[nH]c1=O | 23* | -1 | 0 | -7 | -4 | 0 | -5 | 37*
Nc1c(C(=O)NCCN2CCOCC2)c2nc3ccccc3nc2n1Cc1ccco1 | 15* | -6 | -2 | 7 | -3 | -19 | -5 | 29*
CN1CCc2cc3c(c4c2C1Cc1ccccc1-4)OCO3 (centres undefined) | 19* | 30 | 3 | 12 | -3 | -7 | -5 | 11*
Cn1cccc1CN1CCN(C(=O)COc2ccccc2)CC1 | 1 | 12 | -4 | 2 | / | / | / | /
Cn1nc(-c2ccc(OCC(=O)N3CCN(Cc4ccccc4)CC3)cc2)c2ccccc2c1=O | 13* | -18 | -1 | -3 | -3 | 5 | -5 | 28*
CCCN1CCC[C@H](c2cccc(O)c2)C1 | / | / | / | -2 | / | / | / | /
Cc1cc(OCC(=O)NC(Cc2ccc(Cl)cc2)C(=O)O)c2c3c(c(=O)oc2c1)CCCC3 (centres undefined) | 33* | 7 | -1 | -2 | -1 | 47* | 0.6* | 37*
CCN1CCN(c2ccc(N)cc2)CC1 | 38* | 11 | -8 | -2 | -9 | -3 | -6 | 27*
CN1CCN(c2ccc(N)cc2)CC1 | 37* | 18 | -9 | -9 | -8 | -1 | -6 | 59*
Cc1cc(OCC(=O)NCc2ccncc2)c2c3c(c(=O)oc2c1)CCC3 | 72* | -12 | -2 | 3 | -3 | 2 | -11 | 78*
CC[N+](C)(CC)CCCCOc1ccc2c(c1)C(=O)c1cc(OCCCC[N+](C)(CC)CC)ccc1-2 | 0 | 88* | -1 | -7 | / | / | / | /
O=[N+]([O-])c1cccnc1N1CCCNCC1 | -3 | -7 | -4 | -7 | / | / | / | /
CCN(CC)C(=O)COc1cc(C)cc2oc(=O)c3c(c12)CCCC3 | 2 | -33 | -3 | / | / | / | / | /
CCOC(=O)c1c(/N=C/C2C(=O)NC(=S)NC2=O)sc2c1CCC2 | 2 | 5 | 1 | 2 | / | / | / | /
CCN1C(=O)NC(=O)/C(=C\c2cn(CC(=O)N3CCCCC3)c3ccccc23)C1=O | 11* | -10 | -2 | 17 | / | / | / | /
CCOc1ccc(NC(=O)N2C[C@H]3C[C@@H](C2)c2cccc(=O)n2C3)cc1 | -7 | -3 | -4 | -5 | / | / | / | /
CN1C(=O)N(C)C(=O)C2(Sc3ccccc3C2=O)C1=O | -1 | 2 | -3 | 4 | / | / | / | /
